# Measured values taken from ChEMBL document CHEMBL1275449, “Potent in vitro antifungal activities of naturally occurring acetylenic acids” (Antimicrob Agents Chemother, 2008).
# Active and inactive are the calls of the source. No cut-off for these calls is given here.
# Legend:
# Candida albicans [1] = experiment: Antifungal activity against Candida albicans ATCC 90028 at 68.3 uM after 48 hrs by CLSI method; assay type: functional, organism-based
# Outline: (§1)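 Candida inocula came from 24–72-h SD agar colonies suspended in saline. They were diluted by OD630 standard curve into RPMI 1640 (0.2% dextrose, 0.03% glutamine, 0.165 M MOPS, pH 7.0) to 1.5 × 10³ CFU/ml. Compounds were run as 11 twofold dilutions in 20% DMSO-saline, in duplicate, at 35°C for 48 h, with OD530 read before and after. Percent growth at the top concentration, IC50, MIC, and MFC (SD agar plating) were derived.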
# Candida albicans [2] = experiment: Antifungal activity against Candida albicans ATCC 200955 at 68.3 uM after 48 hrs by CLSI method; assay type: functional, organism-based; outline: as §1
# Candida albicans [3] = experiment: Antifungal activity against Fluconazole resistant Candida albicans isolate 1 at 68.3 uM after 48 hrs by CLSI method; assay type: functional, organism-based
# Outline: (§2)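 Candida in CLSI broth microdilution. Saline colony suspension set to 1.5 × 10³ CFU/ml (final) in MOPS-buffered RPMI 1640, pH 7.0. Test agent given as twofold serial dilutions in 20% DMSO-saline, duplicate wells. 35°C for 48 h. Growth read as OD530 before and after incubation. Percent inhibition scored at the highest test concentration.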
# Candida albicans [4] = experiment: Antifungal activity against Fluconazole resistant Candida albicans isolate 17 at 68.3 uM after 48 hrs by CLSI method; assay type: functional, organism-based; outline: as §2
# Nakaseomyces glabratus = experiment: Antifungal activity against Candida glabrata ATCC 90030 at 68.3 uM after 48 hrs by CLSI method; assay type: functional, organism-based; outline: as §1
# Pichia kudriavzevii [5] = experiment: Antifungal activity against Candida krusei ATCC 6258 at 68.3 uM after 48 hrs by CLSI method; assay type: functional, organism-based
# Outline: (§3)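 Yeast suspensions made from 3-5 colonies off 24-72 h SD agar plates in saline. They were diluted by OD630 standard curve in RPMI 1640 (0.2% dextrose, 0.03% glutamine, 0.165 M MOPS, pH 7.0) to 1.5 × 10³ CFU/ml. Twofold dilutions (11 concentrations, 20% DMSO-saline) run in duplicate. OD530 read before and after 35°C, 48 h. Line values are top test concentrations; no-growth endpoints give MIC/MFC.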
# Trichophyton rubrum [6] = experiment: Antifungal activity against Trichophyton rubrum ATCC 10218 by CLSI method; assay type: functional, organism-based
# Outline: (§4)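 Growth scraped from 1- to 6-week-old potato dextrose slants and filtered through Miracloth. Diluted in 5% Alamar blue-RPMI 1640 (MOPS pH 7.0) to 2.7 × 10⁴ CFU/ml. Eleven twofold dilutions in duplicate. Fluorescence at 544 nm excitation/590 nm emission read before and after 35°C, 5 days. IC50 fitted from percent growth. MIC taken as no detectable growth; MFC from clear or blue wells plated on PD agar.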
# Candida parapsilosis [7] = experiment: Antifungal activity against Candida parapsilosis ATCC 22019 at 68.3 uM after 48 hrs by CLSI method; assay type: functional, organism-based; outline: as §3
# Trichophyton rubrum [8] = experiment: Antifungal activity against Trichophyton rubrum ATCC MYA-4438 by CLSI method; assay type: functional, organism-based; outline: as §4
# [9] = tested on: Trichophyton mentagrophytes; experiment: Antifungal activity against Trichophyton mentagrophytes ATCC 9533 by CLSI method; assay type: functional, organism-based; outline: as §4
# Candida tropicalis [10] = experiment: Antifungal activity against Candida tropicalis ATCC 750 at 68.3 uM after 48 hrs by CLSI method; assay type: functional, organism-based; outline: as §3
# [11] = tested on: Trichophyton mentagrophytes; experiment: Antifungal activity against Trichophyton mentagrophytes ATCC MYA-4439 by CLSI method; assay type: functional, organism-based; outline: as §4
# Cryptococcus neoformans [12] = experiment: Antifungal activity against Cryptococcus neoformans ATCC 66031 after 72 hrs by CLSI method; assay type: functional, organism-based; conditions: ATCC 66031, 72 h
# Outline: (§5)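 SD broth replaced RPMI because growth in RPMI was poor; other CLSI conditions were kept. Inoculum was 1.5 × 10³ CFU/ml from colonies on SD agar, checked by plating. Twofold serial dilutions (11 concentrations) in 20% DMSO-saline were tested in duplicate. OD530 was read before and after incubation at 35°C for 72 h. Percent growth gave IC50; the MIC is the lowest concentration with no detectable growth.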
# Cryptococcus neoformans [13] = experiment: Antifungal activity against Cryptococcus neoformans ATCC 90113 after 72 hrs by CLSI method; assay type: functional, organism-based; conditions: ATCC 90113, 72 h; outline: as §5
# Candida tropicalis [14] = experiment: Antifungal activity against Candida tropicalis ATCC 750 after 48 hrs by CLSI method; assay type: functional, organism-based; conditions: ATCC 750, 48 h; outline: as §3
# Candida parapsilosis [15] = experiment: Antifungal activity against Candida parapsilosis ATCC 22019 after 48 hrs by CLSI method; assay type: functional, organism-based; conditions: Lodderomyces parapsilosis, ATCC 22019, 48 h; outline: as §3
# Pichia kudriavzevii [16] = experiment: Antifungal activity against Candida krusei ATCC 6258 after 48 hrs by CLSI method; assay type: functional, organism-based; conditions: ATCC 6258, 48 h; outline: as §1
# Candida albicans [17] = experiment: Antifungal activity against Fluconazole resistant Candida albicans clinical isolate 17 after 48 hrs by CLSI method; assay type: functional, organism-based
# Outline: (§6)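 CLSI broth microdilution. Colonies from 24–72 h SD agar suspended in saline and sized by OD630 standard curve. Inoculum 1.5 × 10³ CFU/ml (final) in RPMI 1640 (0.2% dextrose, 0.03% glutamine, 0.165 M MOPS, pH 7.0). Twofold dilutions (11 levels) from 20% DMSO-saline, in duplicate. 35°C for 48 h, OD530 read before and after. IC50 fitted from % growth. MIC: no detectable growth. MFC: subculture onto SD agar.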
# Aspergillus fumigatus [18] = experiment: Antifungal activity against Aspergillus fumigatus ATCC 204305 at 68.3 uM after 48 hrs by CLSI method; assay type: functional, organism-based
# Candida albicans [19] = experiment: Antifungal activity against Fluconazole resistant Candida albicans clinical isolate 1 after 48 hrs by CLSI method; assay type: functional, organism-based; outline: as §6
# Aspergillus fumigatus [20] = experiment: Antifungal activity against Aspergillus fumigatus ATCC 90906 at 68.3 uM after 48 hrs by CLSI method; assay type: functional, organism-based
# Candida albicans [21] = experiment: Antifungal activity against Candida albicans ATCC 200955 after 48 hrs by CLSI method; assay type: functional, organism-based; conditions: ATCC 200955, 48 h; outline: as §6
# Aspergillus niger [22] = experiment: Antifungal activity against Aspergillus niger ATCC 16404 at 68.3 uM after 48 hrs by CLSI method; assay type: functional, organism-based
# Candida albicans [23] = experiment: Antifungal activity against Candida albicans ATCC 90028 after 48 hrs by CLSI method; assay type: functional, organism-based; conditions: ATCC 90028, 48 h; outline: as §6
# Candida albicans [24] = experiment: Antifungal activity against Candida albicans ATCC 32354 after 48 hrs by CLSI method; assay type: functional, organism-based; conditions: ATCC 32354, 48 h; outline: as §6
# Trichophyton rubrum [25] = experiment: Antifungal activity against Trichophyton rubrum ATCC MYA-4438 at 68.3 uM after 5 days by CLSI method; assay type: functional, organism-based
# Candida albicans [26] = experiment: Antifungal activity against Candida albicans ATCC 14053 after 48 hrs by CLSI method; assay type: functional, organism-based; conditions: ATCC 14053, 48 h; outline: as §6
# Candida albicans [27] = experiment: Antifungal activity against Candida albicans ATCC 60193 after 48 hrs by CLSI method; assay type: functional, organism-based; conditions: ATCC 60193, 48 h; outline: as §6
# Candida albicans [28] = experiment: Antifungal activity against Candida albicans ATCC 14053 at 68.3 uM after 48 hrs by CLSI method; assay type: functional, organism-based
# Candida albicans [29] = experiment: Antifungal activity against Candida albicans ATCC 60193 at 68.3 uM after 48 hrs by CLSI method; assay type: functional, organism-based; outline: as §1
# Candida albicans [30] = experiment: Antifungal activity against Candida albicans ATCC 32354 at 68.3 uM after 48 hrs by CLSI method; assay type: functional, organism-based; outline: as §1
# Aspergillus niger [31] = experiment: Antifungal activity against Aspergillus niger ATCC 16404 after 48 h by CLSI method; conditions: ATCC 16404, 48 h
# Aspergillus flavus = experiment: Antifungal activity against Aspergillus flavus ATCC 204304 after 48 h by CLSI method; conditions: ATCC 204304, 48 h
# Aspergillus fumigatus [32] = experiment: Antifungal activity against Aspergillus fumigatus ATCC 90906 after 48 h by CLSI method; conditions: ATCC 90906, 48 h
# Aspergillus fumigatus [33] = experiment: Antifungal activity against Aspergillus fumigatus ATCC 204305 after 48 h by CLSI method; conditions: ATCC 204305, 48 h
structure (smiles),measurement,setting,value
CN(C/C=C/C#CC(C)(C)C)Cc1cccc2ccccc12 [TERBINAFINE],Activity,Candida albicans [1],inactive
same,Activity,Candida albicans [2],inactive
same,Activity,Candida albicans [3],inactive
same,Activity,Candida albicans [4],inactive
same,Activity,Nakaseomyces glabratus,inactive
same,Activity,Pichia kudriavzevii [5],inactive
same,IC50,Trichophyton rubrum [6],< 0.02 µM
same,MFC,Trichophyton rubrum [6],0.13 µM
same,MIC,Trichophyton rubrum [6],0.1 µM
same,Activity,Candida parapsilosis [7],inactive
same,IC50,Trichophyton rubrum [8],4.2 µM
same,MIC,Trichophyton rubrum [8],21.4 µM
same,IC50,[9],< 0.02 µM
same,MFC,[9],0.27 µM
same,MIC,[9],0.05 µM
same,Activity,Candida tropicalis [10],inactive
same,IC50,[11],< 0.02 µM
same,MFC,[11],0.27 µM
same,MIC,[11],0.17 µM
same,IC50,Cryptococcus neoformans [12],0.4 µM
same,MFC,Cryptococcus neoformans [12],8.6 µM
same,MIC,Cryptococcus neoformans [12],4.3 µM
same,IC50,Cryptococcus neoformans [13],0.5 µM
same,MFC,Cryptococcus neoformans [13],1.1 µM
same,MIC,Cryptococcus neoformans [13],1.1 µM
same,IC50,Candida tropicalis [14],45.4 µM
same,IC50,Candida parapsilosis [15],0.4 µM
same,MIC,Candida parapsilosis [15],42.9 µM
same,IC50,Pichia kudriavzevii [16],> 68.3 µM
same,IC50,Candida albicans [17],> 68.3 µM
same,Activity,Aspergillus fumigatus [18],inactive
same,IC50,Candida albicans [19],11.2 µM
same,Activity,Aspergillus fumigatus [20],inactive
same,IC50,Candida albicans [21],3.1 µM
same,MIC,Candida albicans [21],51.5 µM
same,Activity,Aspergillus niger [22],inactive
same,IC50,Candida albicans [23],10.8 µM
same,IC50,Candida albicans [24],2.6 µM
same,Activity,Trichophyton rubrum [25],inactive
same,IC50,Candida albicans [26],13.7 µM
same,IC50,Candida albicans [27],5.3 µM
same,Activity,Candida albicans [28],inactive
same,Activity,Candida albicans [29],inactive
same,Activity,Candida albicans [30],inactive
same,IC50,Aspergillus niger [31],0.7 µM
same,MIC,Aspergillus niger [31],2.1 µM
same,IC50,Aspergillus flavus,0.3 µM
same,MFC,Aspergillus flavus,8.6 µM
same,MIC,Aspergillus flavus,2.1 µM
same,IC50,Aspergillus fumigatus [32],1 µM
same,MIC,Aspergillus fumigatus [32],4.3 µM
same,IC50,Aspergillus fumigatus [33],1.1 µM
same,MIC,Aspergillus fumigatus [33],4.3 µM
